Source: ChEMBL document CHEMBL2321703, “Identification of novel D-amino acid oxidase inhibitors by in silico screening and their functional characterization in vitro” (J Med Chem, 2013)
Activity calls are given as the source filed them. No cut-off for these calls is given here.

What was measured:
D-amino-acid oxidase [1] = target: T1, D-amino-acid oxidase (Homo sapiens, UniProt P14920); assay: Binding affinity to human recombinant N-terminal His-tagged DAO expressed in Escherichia coli BL21(DE3) at 40 uM after 2 to 30 mins by absorption spectra analysis; conditions: 200 uM, in the assay text read “at 200 uM” for “at 40 uM”
How it was run: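 Purified enzyme at 1.7 μg/μL in 10 mM sodium pyrophosphate pH 8.3 with 2 mM EDTA, 5 mM 2-mercaptoethanol, 10% (v/v) glycerol; wavelength scans at 25 °C before and after compound addition (final 40 μM or 200 μM depending on compound), recorded at indicated times; binding inferred from perturbation of the absorption spectrum.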
Target sequence in this assay (P14920 whole entry, looked up): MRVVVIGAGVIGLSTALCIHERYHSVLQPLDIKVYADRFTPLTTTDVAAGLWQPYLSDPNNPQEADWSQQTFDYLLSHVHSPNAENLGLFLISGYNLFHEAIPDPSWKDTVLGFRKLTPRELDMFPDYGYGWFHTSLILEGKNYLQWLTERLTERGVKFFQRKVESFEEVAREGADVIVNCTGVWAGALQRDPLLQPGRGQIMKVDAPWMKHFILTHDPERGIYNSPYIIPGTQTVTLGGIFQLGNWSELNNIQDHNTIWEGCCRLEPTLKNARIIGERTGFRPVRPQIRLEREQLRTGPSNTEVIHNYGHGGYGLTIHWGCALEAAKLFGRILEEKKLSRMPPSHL

[2] = target: T2, D-aspartate oxidase (Homo sapiens) (UniProt Q99489); assay: (§1) Inhibition of human recombinant N-terminal His-tagged DDO expressed in Escherichia coli BL21(DE3) using D-aspartate as substrate by colorimetric assay
T2 sequence (whole entry): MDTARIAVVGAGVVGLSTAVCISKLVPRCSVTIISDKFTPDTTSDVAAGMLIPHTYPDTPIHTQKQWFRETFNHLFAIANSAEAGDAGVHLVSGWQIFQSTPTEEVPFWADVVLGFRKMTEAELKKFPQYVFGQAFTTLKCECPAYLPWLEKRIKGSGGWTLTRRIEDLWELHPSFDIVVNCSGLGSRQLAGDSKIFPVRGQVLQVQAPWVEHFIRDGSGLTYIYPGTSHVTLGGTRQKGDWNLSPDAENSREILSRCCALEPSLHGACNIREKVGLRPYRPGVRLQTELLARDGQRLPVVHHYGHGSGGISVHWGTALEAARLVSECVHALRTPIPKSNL
How it was run: (§2)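 Purified enzyme (0.23–4.2 μg) with 10 mM D-Asp in air-saturated 40 mM sodium pyrophosphate pH 8.3, 23 U catalase, 60 μM FAD; 37 °C, 10 min; trichloroacetic acid stop; 2-oxo acid measured as 2,4-dinitrophenylhydrazone at A445.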

D-aspartate oxidase = target: T3, D-aspartate oxidase (Homo sapiens, UniProt Q99489); assay: as §1; how it was run: as §2
T3 sequence (Q99489 whole entry): T2 sequence (whole entry)

Serine racemase = target: T4, Serine racemase (Homo sapiens, UniProt Q9GZT4); assay: (§3) Inhibition of human recombinant N-terminal His-tagged serine racemase expressed in Escherichia coli BL21(DE3) using L-serine as substrate after 10 mins by fluorescence assay
T4 sequence (Q9GZT4 whole entry): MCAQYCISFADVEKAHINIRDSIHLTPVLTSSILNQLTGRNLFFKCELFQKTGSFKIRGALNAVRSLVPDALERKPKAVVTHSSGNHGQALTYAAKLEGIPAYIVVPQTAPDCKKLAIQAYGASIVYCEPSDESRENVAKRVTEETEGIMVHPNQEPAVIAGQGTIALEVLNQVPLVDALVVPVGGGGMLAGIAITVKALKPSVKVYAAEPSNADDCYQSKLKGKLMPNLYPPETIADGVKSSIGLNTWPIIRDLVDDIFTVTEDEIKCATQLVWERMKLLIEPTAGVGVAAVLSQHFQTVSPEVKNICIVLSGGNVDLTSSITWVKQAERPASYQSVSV
How it was run: (§4)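 Purified enzyme (30 μg) in 40 mM Tris-HCl pH 8.0, 60 μM pyridoxal phosphate, 1 mM MgCl2, ATP, 1 mM dithiothreitol, 10 mM L-Ser, with compound; 37 °C, 10 min; methanol stop. D-Ser quantified by OPA/Boc-L-cysteine derivatization and reversed-phase HPLC fluorescence (ex 344, em 443 nm).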

[3] = target: T5, Serine racemase (Homo sapiens) (UniProt Q9GZT4); assay: as §3; how it was run: as §4
T5 sequence (whole entry): T4 sequence (Q9GZT4 whole entry)

D-amino-acid oxidase [4] = target: T1, D-amino-acid oxidase; assay: Inhibition of human recombinant N-terminal His-tagged DAO expressed in Escherichia coli BL21(DE3) using D-serine as substrate by colorimetric assay
D-amino-acid oxidase [5] = target: T1, D-amino-acid oxidase; assay: Inhibition of human recombinant N-terminal His-tagged DAO expressed in Escherichia coli BL21(DE3) using D-alanine as substrate by colorimetric assay
HEK293 [6] = assay: Effect on L-alanine level in G418-resistant HEK293 cells at 17 uM by HPLC analysis relative to vehicle-treated control; type: functional, cell-based; conditions: Homo sapiens
How it was run: (§5)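 293/NEO (empty-vector, G418-selected) or 293.HA-hDAO-24 (stable N-terminal HA-tagged human DAO) cells, 1 × 10^6 seeded, maintained in DMEM/10% FBS/800 μg/mL G418; next day fresh medium, compound or vehicle (5% DMSO solution) for 30 min, then 17 mM D-Ala for 24 h. Methanol extraction; D-/L-Ala by OPA/NAC derivatization HPLC with fluorescence; mean ± SD of three assays; Dunnett test vs vehicle.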

[7] = tested on: D-amino-acid oxidase (Homo sapiens), P14920 [Y224F]; assay: (§6) Inhibition of human recombinant N-terminal His-tagged DAO Y224F mutant expressed in Escherichia coli BL21(DE3) using D-alanine as substrate after 10 mins by Lineweaver-Burk plot analysis
D-amino-acid oxidase [8] = target: T1, D-amino-acid oxidase; assay: Binding affinity to human recombinant N-terminal His-tagged DAO expressed in Escherichia coli BL21(DE3) at 200 uM after 2 to 30 mins by absorption spectra analysis
Target sequence in this assay (P14920 whole entry, looked up): as the sequence (P14920 whole entry, looked up) above

D-amino-acid oxidase [9] = target: T1, D-amino-acid oxidase; conditions: HEK293, 83 uM
Target sequence in this assay (P14920 whole entry, looked up): as the sequence (P14920 whole entry, looked up) above

HEK293/NEO [10] = assay: Effect on L-alanine level in G418-resistant HEK293/NEO cells at 83 uM by HPLC analysis relative to vehicle-treated control; type: functional, cell-based; conditions: Homo sapiens; how it was run: as §5
HEK293 [11] = assay: Effect on L-alanine level in G418-resistant HEK293 cells at 83 uM by HPLC analysis relative to vehicle-treated control; type: functional, cell-based; conditions: Homo sapiens; how it was run: as §5
D-amino-acid oxidase [12] = target: T1, D-amino-acid oxidase; assay: Inhibition of human recombinant DAO expressed in G418-resistant HEK293/NEO cells assessed as effect on D-alanine level at 83 uM incubated for 30 mins prior to D-alanine addition measured after 24 hrs by HPLC analysis relative to vehicle-treated control; type: cell-based
How it was run: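 HEK293 cells stably carrying HA-tagged human DAO (clone 293.HA-hDAO-24) or empty vector (293/NEO), seeded at 1 × 10^6. Next day, fresh medium and 83 μM compound or vehicle (5% DMSO solution) for 30 min, then 17 mM D-Ala for 24 h. Cells methanol-extracted; D-/L-Ala by OPA/NAC-derivatized HPLC. Three independent assays, Dunnett test vs vehicle.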
Target sequence in this assay (P14920 whole entry, looked up): as the sequence (P14920 whole entry, looked up) above

HEK293/NEO [13] = assay: Effect on L-alanine level in G418-resistant HEK293/NEO cells at 17 uM by HPLC analysis relative to vehicle-treated control; type: functional, cell-based; conditions: Homo sapiens; how it was run: as §5
[14] = tested on: D-amino-acid oxidase (Homo sapiens), P14920 [Y224A]; assay: (§7) Inhibition of human recombinant N-terminal His-tagged DAO Y224A mutant expressed in Escherichia coli BL21(DE3) using D-alanine as substrate after 10 mins by Lineweaver-Burk plot analysis
D-amino-acid oxidase [15] = target: T1, D-amino-acid oxidase; assay: Competitive inhibition of human recombinant N-terminal His-tagged DAO expressed in Escherichia coli BL21(DE3) using D-alanine as substrate by Lineweaver-Burk plot analysis
How it was run: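 Purified N-terminal His-tagged human DAO from E. coli BL21(DE3)pLysS. Colorimetric 2-oxo acid assay in air-saturated 40 mM sodium pyrophosphate pH 8.3 with catalase, 60 μM FAD and 0.5–40 mM D-Ala, 37 °C for 10 min. Stopped with TCA, derivatized with 2,4-dinitrophenylhydrazine, read at A445. Lineweaver–Burk plots; Ki confirmed by slope replot against inhibitor concentration. Three independent experiments.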
Target sequence in this assay (P14920 whole entry, looked up): as the sequence (P14920 whole entry, looked up) above

D-amino-acid oxidase [16] = target: T1, D-amino-acid oxidase; assay: Inhibition of human recombinant N-terminal His-tagged DAO expressed in Escherichia coli BL21(DE3) using D-alanine as substrate by Lineweaver-Burk plot analysis
Target sequence in this assay (P14920 whole entry): as the sequence (P14920 whole entry, looked up) above

D-amino-acid oxidase [17] = target: D-amino-acid oxidase (Homo sapiens, UniProt P14920, Y224F); assay: as §6
D-amino-acid oxidase [18] = target: D-amino-acid oxidase (Homo sapiens, UniProt P14920, Y224A); assay: as §7
D-amino-acid oxidase (Homo sapiens, UniProt P14920, Y224A), sequence (P14920 whole entry Y224A): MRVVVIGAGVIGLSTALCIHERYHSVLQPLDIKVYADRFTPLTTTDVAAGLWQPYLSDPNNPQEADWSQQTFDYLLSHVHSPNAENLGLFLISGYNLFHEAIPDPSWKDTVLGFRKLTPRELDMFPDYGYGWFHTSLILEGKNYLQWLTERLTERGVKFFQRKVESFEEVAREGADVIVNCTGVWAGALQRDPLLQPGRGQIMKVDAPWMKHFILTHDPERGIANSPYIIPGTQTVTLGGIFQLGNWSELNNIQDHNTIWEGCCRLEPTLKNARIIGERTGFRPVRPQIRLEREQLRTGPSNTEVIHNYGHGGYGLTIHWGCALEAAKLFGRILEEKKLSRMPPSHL

D-amino-acid oxidase (Homo sapiens), P14920 [Y224F], sequence (P14920 whole entry Y224F): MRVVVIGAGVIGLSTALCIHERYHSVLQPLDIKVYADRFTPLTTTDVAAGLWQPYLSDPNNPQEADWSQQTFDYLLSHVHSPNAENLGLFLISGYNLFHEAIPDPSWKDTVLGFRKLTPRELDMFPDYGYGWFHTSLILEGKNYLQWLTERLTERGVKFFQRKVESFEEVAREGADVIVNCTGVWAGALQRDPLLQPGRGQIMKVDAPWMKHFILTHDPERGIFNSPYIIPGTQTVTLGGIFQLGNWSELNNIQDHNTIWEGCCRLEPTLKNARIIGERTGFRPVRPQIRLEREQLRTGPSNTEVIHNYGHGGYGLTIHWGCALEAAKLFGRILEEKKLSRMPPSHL
D-amino-acid oxidase (Homo sapiens), P14920 [Y224A], sequence (P14920 whole entry Y224A): as the sequence (P14920 whole entry Y224A) above
D-amino-acid oxidase (Homo sapiens, UniProt P14920, Y224F), sequence (P14920 whole entry Y224F): as the sequence (P14920 whole entry Y224F) above

Compound | inhibition [2] | IC50 (D-aspartate oxidase) | IC50 (Serine racemase) | inhibition [3] | IC50 (D-amino-acid oxidase [4]) | IC50 (D-amino-acid oxidase [5]) | inhibition (D-amino-acid oxidase [5]) | other results
O=C(O)CC(=O)O [MALONIC ACID] | Dose-dependent effect | 1350 µM | 24.9 µM | Dose-dependent effect | > 10000 µM | – | – | Activity (D-amino-acid oxidase [1]): inactive
O=C(O)C1=CN2CCN=C2C=C1 | – | – | – | – | > 1000 µM | – | – | –
C/C=C/C(=O)O [CROTONIC ACID] | – | > 10000 µM | > 10000 µM | – | 357 µM | 598 µM | – | inhibition (D-amino-acid oxidase [4]): Dose-dependent effect
Nc1cncc(C(=O)O)c1 | – | – | – | – | > 2500 µM | – | – | –
O=C(O)c1ccsc1 | Dose-dependent effect | > 10000 µM | 8210 µM | Dose-dependent effect | – | – | Dose-dependent effect | Activity (HEK293 [6]): inactive; inhibition [7]: Dose-dependent effect; Activity (D-amino-acid oxidase [8]): Active; inhibition (D-amino-acid oxidase [9]): Active; Activity (HEK293/NEO [10]): inactive; Activity (HEK293 [11]): inactive; inhibition (D-amino-acid oxidase [12]): inactive; Activity (HEK293/NEO [13]): inactive; inhibition (D-amino-acid oxidase [4]): Dose-dependent effect; inhibition [14]: Dose-dependent effect; inhibition (D-amino-acid oxidase [15]): Active
O=C(O)c1cc2c(s1)CCC2 | Dose-dependent effect | > 10000 µM | 5280 µM | Dose-dependent effect | 28.5 µM | 59.8 µM | Dose-dependent effect | Activity (HEK293 [6]): inactive; Activity (D-amino-acid oxidase [1]): Active; Ki (D-amino-acid oxidase [16]): 9.92 µM; Ki (D-amino-acid oxidase [17]): 14.4 µM; inhibition [7]: Dose-dependent effect; Activity (HEK293/NEO [10]): inactive; Activity (HEK293 [11]): inactive; inhibition (D-amino-acid oxidase [12]): inactive; inhibition (D-amino-acid oxidase [4]): Dose-dependent effect; inhibition [14]: Dose-dependent effect; Ki (D-amino-acid oxidase [18]): 4.59 µM; inhibition (D-amino-acid oxidase [15]): Active
Nc1ccc(-c2nnc(O)o2)cc1 | – | – | – | – | > 10000 µM | – | – | –
Oc1cc(-c2ccccc2)no1 | – | – | – | – | > 500 µM | – | – | –
Oc1nc(-c2ccccc2)no1 | – | – | – | – | > 5000 µM | – | – | –
O=C(O)c1cc2c([nH]1)CCCC2 | – | – | – | – | > 100 µM | – | – | –
O=C(O)[C@@H](O)[C@@H](O)C(=O)O | Dose-dependent effect | – | – | Dose-dependent effect | – | – | – | –
O=C(O)c1ccc2cccnc2n1 | – | – | – | – | > 10000 µM | – | – | –
CNCC(=O)c1ccc(O)c(O)c1 [ADRENALONE] | – | – | – | – | > 1000 µM | – | – | –
O=C(O)c1cc2c(s1)CCCC2 | Dose-dependent effect | > 10000 µM | 5010 µM | Dose-dependent effect | 900 µM | 1450 µM | Dose-dependent effect | –
NC[C@H](O)c1ccc(O)c(O)c1 [NOREPINEPHRINE] | – | – | – | – | > 10000 µM | – | – | –
O=C(O)c1ccc[n+]([O-])c1 [OXINIACIC ACID] | – | – | – | – | > 2500 µM | – | – | –
O=C(O)C(O)C(O)C(=O)O (stereo not drawn) | – | 3920 µM | 2820 µM | – | > 10000 µM | – | – | –
O=C(O)c1cn2ccccc2n1 | – | – | – | – | > 2500 µM | – | – | –
Cc1ccccc1-c1nnc(O)o1 | Dose-dependent effect | > 5000 µM | > 5000 µM | Dose-dependent effect | 199 µM | 298 µM | Dose-dependent effect | inhibition (D-amino-acid oxidase [4]): Dose-dependent effect
CCCc1cc(C(=O)O)sc1C | Dose-dependent effect | > 10000 µM | 5160 µM | Dose-dependent effect | 1830 µM | 3720 µM | Dose-dependent effect | –
O=c1[nH]nc(-c2ccccc2)o1 | Dose-dependent effect | > 10000 µM | > 10000 µM | Dose-dependent effect | 253 µM | 365 µM | Dose-dependent effect | –
CCc1cc(C(=O)O)sc1C | Dose-dependent effect | > 10000 µM | 5720 µM | Dose-dependent effect | 666 µM | 1100 µM | Dose-dependent effect | –
